Two compounds from ChEMBL document CHEMBL4342523, “Discovery and Development of S6821 and S7958 as Potent TAS2R8 Antagonists” (J Med Chem, 2020) can be followed below.

Data set [1] concerns the target T1, Taste receptor type 2 member 8 (Homo sapiens, UniProt Q9NYW2).
T1 sequence (Q9NYW2 whole entry): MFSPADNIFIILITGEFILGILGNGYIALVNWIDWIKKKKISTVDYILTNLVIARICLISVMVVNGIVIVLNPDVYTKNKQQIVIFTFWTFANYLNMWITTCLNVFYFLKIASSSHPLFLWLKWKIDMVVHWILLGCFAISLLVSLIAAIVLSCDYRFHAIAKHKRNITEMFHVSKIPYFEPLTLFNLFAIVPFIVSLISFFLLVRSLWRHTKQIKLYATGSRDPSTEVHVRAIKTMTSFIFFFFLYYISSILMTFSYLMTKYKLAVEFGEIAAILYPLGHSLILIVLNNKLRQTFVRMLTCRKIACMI
Nature of the data set: Antagonist activity at recombinant human TAS2R8 stably expressed in cells co-expressing Galpha16gust44 assessed as inhibition of andrographolide-induced intracellular calcium level measured for 100 secs by fluo-4 dye based FLIPR assay. It is filed as functional, cell-based. The gist of the method: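 Recombinant cells stably expressing G16t44 chimera and TAS2R8 (clones isolated by limiting dilution), plated 24 h before assay; loaded with fluo-4 in PBS 60 min, washed, rested 15 min in dark at RT. Andrographolide agonist at its EC80, premixed with antagonist and added together; final DMSO 0.5%. Baseline read 10 s, then fluorescence followed 100 s on FLIPR.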
Background: Calcium flux is commonly read through the fluorescence of an indicator in the cells.

The target in data set [2] is T2, Taste receptor type 2 member 8 (Homo sapiens) (UniProt Q9NYW2).
T2 sequence (whole entry): T1 sequence (Q9NYW2 whole entry)
Nature of the data set: Antagonist activity at recombinant human TAS2R8 transiently expressed in HEK293T co-expressing Galpha16gust44 assessed as inhibition of andrographolide-induced intracellular calcium level by measuring remaining activity at 25 uM by fluo-4AM dye based FLIPR assay relative to control. The class given is functional, cell-based.

Data set [3] in a line: Ratio of solubility of the compound in pH 7.1 buffer measured after 24 hrs to IC50 for antagonist activity at recombinant human TAS2R8 expressed in cells co-expressing Galpha16gust44 assessed as inhibition of andrographolide-induced intracellular calcium level. The class given is cell-based.
For data set [4], the target named is Taste receptor type 2 member 43 (Homo sapiens) (UniProt P59537). Nature of the data set: Antagonist activity at recombinant human TAS2R43 transiently expressed in HEK293T co-expressing Galpha16gust44 assessed as inhibition of aristolochic acid-induced intracellular calcium level by measuring remaining activity at 25 uM by fluo-4AM dye based FLIPR assay relative to control. It is filed as functional, cell-based.
Sequence of Taste receptor type 2 member 43 (Homo sapiens) (P59537 whole entry): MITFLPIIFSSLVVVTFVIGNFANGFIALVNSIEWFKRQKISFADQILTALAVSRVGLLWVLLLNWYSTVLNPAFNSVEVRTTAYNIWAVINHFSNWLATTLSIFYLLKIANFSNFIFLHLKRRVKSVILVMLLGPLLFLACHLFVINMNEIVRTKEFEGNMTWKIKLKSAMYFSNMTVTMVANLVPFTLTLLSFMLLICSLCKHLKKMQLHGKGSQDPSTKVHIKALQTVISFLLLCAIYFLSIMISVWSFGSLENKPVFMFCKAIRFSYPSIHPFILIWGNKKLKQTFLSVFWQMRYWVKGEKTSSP

Data set [5] can be described thus: Stability of the compound in pH 2.8 buffer assessed as parent compound remaining measured after 24 hrs at 100 degC. It is filed as physicochemical. Conditions: read-out: Stability.
Data set [6] addresses Taste receptor type 2 member 50 (Homo sapiens) (UniProt P59544). Briefly: Antagonist activity at recombinant human TAS2R50 transiently expressed in HEK293T co-expressing Galpha16gust44 assessed as inhibition of andrographolide-induced intracellular calcium level by measuring remaining activity at 25 uM by fluo-4AM dye based FLIPR assay relative to control. The class given is functional, cell-based.

A short description of data set [7]: Stability of the compound in pH 9.3 buffer assessed as parent compound remaining measured after 24 hrs at room temperature. The following applies: read-out: Stability. The class given is physicochemical.
Data set [8] addresses T3, Taste receptor type 2 member 1 (Homo sapiens) (UniProt Q9NYW7).
T3 sequence (whole entry): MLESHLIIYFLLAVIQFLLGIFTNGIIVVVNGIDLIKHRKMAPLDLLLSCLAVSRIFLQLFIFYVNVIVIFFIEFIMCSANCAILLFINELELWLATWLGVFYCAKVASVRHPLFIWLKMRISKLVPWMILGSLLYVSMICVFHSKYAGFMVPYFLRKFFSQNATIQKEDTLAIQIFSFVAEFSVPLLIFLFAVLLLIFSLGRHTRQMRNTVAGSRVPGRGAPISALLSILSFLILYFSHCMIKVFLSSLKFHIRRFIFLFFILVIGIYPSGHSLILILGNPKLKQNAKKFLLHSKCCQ
Briefly: Agonist activity at TAS2R1 (unknown origin) at 25 uM by transiently expressed cell-based assay.

In data set [9] the target is Taste receptor type 2 member 14 (Homo sapiens, UniProt Q9NYV8). Briefly: Agonist activity at TAS2R14 (unknown origin) by stably expressed cell-based assay.
Sequence of Taste receptor type 2 member 14 (Q9NYV8 whole entry): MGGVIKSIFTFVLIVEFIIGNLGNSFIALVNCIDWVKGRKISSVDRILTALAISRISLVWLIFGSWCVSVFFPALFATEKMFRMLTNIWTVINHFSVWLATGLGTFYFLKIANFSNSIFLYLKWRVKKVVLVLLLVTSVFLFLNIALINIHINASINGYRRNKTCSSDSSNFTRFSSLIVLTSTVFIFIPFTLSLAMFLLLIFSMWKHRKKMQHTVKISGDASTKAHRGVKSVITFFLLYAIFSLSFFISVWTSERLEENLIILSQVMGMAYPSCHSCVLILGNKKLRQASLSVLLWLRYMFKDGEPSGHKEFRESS
Data set [10] in a line: Stability of the compound in pH 7.1 buffer assessed as parent compound remaining measured after 60 mins at 124 degC. The class given is physicochemical. The following applies: read-out: Stability.
The nature of data set [11]: Chronic toxicity in po dosed Sprague-Dawley rat administered daily for 90 days. Conditions: in vivo. It is filed as organism-based.
Data set [12] can be described thus: Maternal toxicity in po dosed Sprague-Dawley rat assessed as effect on embryo and fetal development administered via gavage during gestation period. The class given is ADME, organism-based. Conditions: female, in vivo.
Data set [13] relates to Homo sapiens. Briefly: In vivo agonist activity at TAS2R14 in human assessed as induction of intrinsic bitterness up to 150 uM in presence of low sodium buffer by 15-point bitterness scale based assay. It is filed as functional, organism-based. The gist of the method:
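Human sensory test: trained external panelists, no food or drink except water ≥1 h before; compound from ethanol stock, final ethanol 0.1% (matched in blanks), in low sodium phosphate buffer pH 7.1 (0.3 mM KCl, 0.5 mM Na2HPO4, 0.175 mM KH2PO4); bitterness rated on 1–15 scale, 15 panelists × 2 replicates, Tukey's test (α = 0.05).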

Data set [14] is described as follows: Stability of the compound in pH 2.8 buffer assessed as parent compound remaining measured after 24 hrs at room temperature. The class given is physicochemical. Conditions: read-out: Stability.
For data set [15], the target named is T2, Taste receptor type 2 member 8 (Homo sapiens). Briefly: Competitive antagonist activity at recombinant human TAS2R8 assessed as inhibition of chloramphenicol-induced intracellular calcium level at 3 to 3000 nM preincubated for 60 secs followed by varying levels of chloramphenicol addition using Fura-2AM dye by cell-based fluorescent microscopic analysis.
For data set [16] the target is unchanged. Nature of the data set: Antagonist activity at recombinant human TAS2R8 assessed as inhibition of andrographolide-induced intracellular calcium level at 1 uM preincubated for 60 secs followed by andrographolide addition using Fura-2AM dye by cell-based fluorescent microscopic analysis. It is filed as functional. The gist of the method:
(§1)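 TAS2R8 stable cells grown overnight on Matrigel-coated coverslips, loaded with 3 μg/mL Fura-2AM 1 h at RT in HBSS; ratiometric imaging under continuous HBSS perfusion with 100 μM andrographolide. Inhibitor 1 μM applied 60 s before and during agonist; 5 min HBSS washout between applications; only cells with initial ΔF/F > 0.5 analysed; mean and per-cell peak responses, 136 cells, 3 experiments.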

Data set [17] in a line: Stability of the compound in pH 7.1 buffer assessed as parent compound remaining measured after 24 hrs at room temperature. The class given is physicochemical. Conditions: read-out: Stability.
Data set [18] in a line: Maternal toxicity in po dosed Sprague-Dawley rat administered via gavage during gestation period. The following applies: female, in vivo. It is filed as ADME, organism-based.
The target of data set [19] is T2, Taste receptor type 2 member 8 (Homo sapiens). Briefly: Reversible antagonist activity at recombinant human TAS2R8 assessed as recovery of suppression of andrographolide-induced intracellular calcium level at 1 uM preincubated for 60 secs followed by andrographolide addition measured after 5 mins washout period using Fura-2AM dye by cell-based fluorescent microscopic analysis. It is filed as functional. In a few lines: as §1

Activity calls are given as the source filed them. The calls are words filed in the database; no cut-off is given here. Some results are limits rather than exact numbers.

Sequence of Taste receptor type 2 member 50 (Homo sapiens) (P59544 whole entry): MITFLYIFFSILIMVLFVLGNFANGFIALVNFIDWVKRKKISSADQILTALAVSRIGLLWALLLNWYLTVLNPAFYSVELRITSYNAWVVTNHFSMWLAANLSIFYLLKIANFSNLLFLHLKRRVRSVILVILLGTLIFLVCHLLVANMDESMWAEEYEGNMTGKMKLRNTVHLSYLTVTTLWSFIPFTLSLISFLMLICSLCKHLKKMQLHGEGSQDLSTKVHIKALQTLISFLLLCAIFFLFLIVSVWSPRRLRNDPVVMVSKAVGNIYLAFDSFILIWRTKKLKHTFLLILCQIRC

By IC50 is commonly meant the concentration needed to halve the response being measured. Consider `Cc1noc(C)c1Cn1cc(N2C(=O)N(Cc3cccc(O)c3)C(C)(C)C2=O)cn1`, for which the IC50 in data set [1] came to 60 nM. In addition, the Activity worked out at 7% in data set [2], 88% in data set [4] and 91% in [6]. In addition, the Ratio in data set [3] came to 1290. Further, the remaining at 24 h in data set [5] is > 99%.

Usually EC50 stands for the concentration at which the effect is half-maximal. The NOAEL is the highest dose or exposure tested at which no adverse effect was seen. Regarding `Cc1noc(C)c1Cn1cc(N2C(=O)CN(Cc3cccc(O)c3)C2=O)cn1`, the remaining at 24 h in [7] was 20%; in data set [5], > 99%; in [14] it was > 99%; in data set [17], > 99%. Moreover, in data set [1], the IC50 turned out to be 20 nM. The Activity was 13% in data set [2], 84% in [4] and 99% in data set [6]. Besides, the outcome in [8] was Active. The Ratio in data set [3] was 11600. Moreover, in data set [9], the midpoint of the response, the EC50, lay at 40 µM. Besides, the remaining at 1 h in data set [10] amounted to 89%. The NOAEL at 2160 h in data set [11] turned out to be 100 mg/kg. Further, the NOAEL in [12] and in data set [18] was 1000 mg/kg in each case. Further, in data set [13], the result was inactive. For the same compound, the inhibition result in data set [15], in [16] and in data set [19] was “Active” each time.
